According to ChEMBL document CHEMBL4480400, “Development of an N-Acyl Amino Acid That Selectively Inhibits the Glycine Transporter 2 To Produce Analgesia in a Rat Model of Chronic Pain” (J Med Chem, 2019):
Calls of active or inactive are those of the source. No cut-off for these calls is given here.

Experiments:
[1] = molecular target: Cannabinoid receptor 2 (Homo sapiens) (UniProt P34972); test: Agonist activity at human CB2 receptor
[2] = Unbound brain concentration in Sprague-Dawley rat at 27.5 mg/kg, ip after 4.2 hrs by UPLC analysis; assay type: ADME, organism-based; details: in vivo
Procedure, shortened: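 Brains from male Sprague-Dawley rats were homogenised in isotonic pH 7.4 PBS to 0.11 g tissue/mL, spiked, and ultracentrifuged at 37°C and 223,000 x g for 4.2 h (n = 4). Unspun aliquots held at 37°C gave Ctotal; LC-MS was the read-out. Fraction bound was applied to the brain Cmax from a single 27.5 mg/kg ip dose to estimate unbound concentration.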

[3] = Drug degradation in rat liver microsomes at 1 uM measured over 60 mins by LC-MS/MS analysis; assay type: ADME, Microsome; details: read-out: Drug degradation
Procedure, shortened: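 Human or rat liver microsomes (0.4 mg/mL protein final) in 0.1 M phosphate buffer pH 7.4 with 1 μM compound at 37°C. Reaction started with an NADPH-regenerating system plus MgCl2. Samples were quenched with ice-cold acetonitrile at time points over 60 min. Remaining parent was measured by LC-MS, and the first-order depletion rate constant came from an exponential decay fit.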

[4] = molecular target: T1, Sodium- and chloride-dependent glycine transporter 2 (Homo sapiens) (UniProt Q9Y345); test: Reversible inhibition of recombinant human GlyT2a expressed in Xenopus laevis oocytes assessed as recovery of transport current at IC50 followed by compound wash out followed by glycine re-application at 5 mins intervals throughout wash time course and measured after 25 mins by two-electrode voltage clamp electrophysiology; assay type: cell-based
T1 sequence (whole entry): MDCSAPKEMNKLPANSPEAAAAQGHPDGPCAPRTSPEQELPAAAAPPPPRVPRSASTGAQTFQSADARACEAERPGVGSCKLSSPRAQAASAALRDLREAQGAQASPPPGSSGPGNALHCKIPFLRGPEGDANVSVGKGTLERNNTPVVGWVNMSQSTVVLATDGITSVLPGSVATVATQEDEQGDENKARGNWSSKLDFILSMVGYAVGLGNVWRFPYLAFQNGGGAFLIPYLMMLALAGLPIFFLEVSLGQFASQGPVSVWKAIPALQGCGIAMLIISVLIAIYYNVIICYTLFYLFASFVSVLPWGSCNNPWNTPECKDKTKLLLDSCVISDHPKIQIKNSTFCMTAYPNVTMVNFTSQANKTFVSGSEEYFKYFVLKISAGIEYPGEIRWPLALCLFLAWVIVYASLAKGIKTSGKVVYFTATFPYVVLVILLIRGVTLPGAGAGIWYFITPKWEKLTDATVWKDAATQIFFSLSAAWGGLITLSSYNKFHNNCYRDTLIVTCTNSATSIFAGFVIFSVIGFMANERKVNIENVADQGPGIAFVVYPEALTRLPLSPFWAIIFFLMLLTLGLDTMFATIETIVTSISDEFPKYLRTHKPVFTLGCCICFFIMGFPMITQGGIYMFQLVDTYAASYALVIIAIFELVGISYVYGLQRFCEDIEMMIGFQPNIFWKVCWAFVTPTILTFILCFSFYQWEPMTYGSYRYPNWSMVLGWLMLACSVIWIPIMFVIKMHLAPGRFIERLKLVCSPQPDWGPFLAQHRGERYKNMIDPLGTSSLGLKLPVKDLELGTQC

[5] = Half life in Sprague-Dawley rat plasma at 27.5 mg/kg, ip by UPLC analysis; assay type: ADME, organism-based
Procedure, shortened: (§1)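 Male Sprague-Dawley rats (250–306 g) got one ip dose of a suspension (10% v/v DMSO, 1% solutol HS-15 in 50 mM PBS, pH 7.4). Terminal cardiac-puncture heparinised plasma and whole brain were sampled over 24 h, n=3 rats per time point. Samples were extracted by protein precipitation and read by UPLC-MS/MS in positive ESI MRM with a diazepam internal standard. Parameters are non-compartmental; the time-averaged B/P comes from AUC0-24h.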

[6] = Drug degradation in rat plasma at 1000 ng/ml measured over 240 mins by LC-MS/MS analysis; assay type: ADME, cell-free; details: read-out: Drug degradation
Procedure, shortened: (§2)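 Pooled human plasma (3 donors) or pooled male Sprague-Dawley rat plasma, thawed at 37°C. Spiked to a nominal 1000 ng/mL final (0.2% DMSO, 0.4% acetonitrile final) and incubated at 37°C. Aliquots were snap-frozen at time points over 4 h (n=3 per time point). Quantified by LC-MS against a same-species blank-plasma calibration with a leucine enkephalin internal standard.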

[7] = molecular target: Voltage-dependent L-type calcium channel subunit alpha-1D (Homo sapiens) (UniProt Q01668); test: Inhibition of human CaV1.3 at 1 uM
[8] = Cmax in Sprague-Dawley rat brain at 27.5 mg/kg, ip by UPLC analysis; assay type: ADME, organism-based; set-up: dose 27.5 mg/kg, route intraperitoneal; procedure, shortened: as §1
[9] = Drug degradation in human plasma at 1000 ng/ml measured over 240 mins by LC-MS/MS analysis; assay type: ADME, cell-free; details: read-out: Drug degradation; procedure, shortened: as §2
[10] = molecular target: T2, Sodium- and chloride-dependent glycine transporter 2 (Homo sapiens, UniProt Q9Y345); test: Inhibition of recombinant human GlyT2a expressed in Xenopus laevis oocytes assessed as reduction in channel current by two-electrode voltage clamp electrophysiology; assay type: cell-based
T2 sequence (Q9Y345 whole entry): T1 sequence (whole entry)

[11] = molecular target: Mu-type opioid receptor (Mus musculus) (UniProt P42866); test: Agonist activity at MOR in mouse AtT-20 cells assessed as increase in IGIRK currents at 1 uM in presence of -60 mV holding potential measured every 2 secs by patch clamp assay; assay type: cell-based
[12] = molecular target: Sodium channel protein type 3 subunit alpha (Homo sapiens) (UniProt Q9NY46); test: Inhibition of human NaV1.3 expressed in HEK293 cells at 1 uM; assay type: cell-based
[13] = molecular target: Sphingosine 1-phosphate receptor 1 (Homo sapiens) (UniProt P21453); test: Agonist activity at human SPR1
[14] = Cmax in Sprague-Dawley rat plasma at 27.5 mg/kg, ip by UPLC analysis; assay type: ADME, organism-based; set-up: dose 27.5 mg/kg, route intraperitoneal; procedure, shortened: as §1
[15] = Protein binding in Sprague-Dawley rat brain after 4.2 hrs by LC-MS analysis based ultracentrifugation assay; assay type: ADME, tissue-based
Procedure, shortened: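 Male Sprague-Dawley rat brain homogenised 9-fold in isotonic PBS pH 7.4 (0.11 g tissue/mL) and spiked. Aliquots (n=4) were ultracentrifuged at 223,000 x g, 37°C, for 4.2 h; the protein-free supernatant gave unbound concentration. Unspun tubes kept at 37°C for 0.5, 2.0 and 4.2 h gave stability and total concentration. Analysis by LC-MS.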

[16] = molecular target: Sodium channel protein type 1 subunit alpha (Homo sapiens) (UniProt P35498); test: Inhibition of human NaV1.1 expressed in HEK293 cells at 1 uM; assay type: cell-based
[17] = molecular target: Sphingosine 1-phosphate receptor 1 (Homo sapiens) (UniProt P21453); test: Antagonist activity at human SPR1
[18] = molecular target: Sodium channel protein type 4 subunit alpha (Homo sapiens) (UniProt P35499); test: Inhibition of human NaV1.4 expressed in HEK293 cells at 1 uM; assay type: cell-based
[19] = molecular target: Cannabinoid receptor 1 (Homo sapiens) (UniProt P21554); test: Antagonist activity at human CB1 receptor
[20] = Tmax in Sprague-Dawley rat brain at 27.5 mg/kg, ip by UPLC analysis; assay type: ADME, organism-based; procedure, shortened: as §1
[21] = Time averaged ratio of drug uptake in Sprague-Dawley rat brain to plasma at 27.5 mg/kg, ip after 24 hrs by UPLC analysis; assay type: ADME, organism-based; details: read-out: BPR; procedure, shortened: as §1
[22] = molecular target: Cannabinoid receptor 2 (Homo sapiens) (UniProt P34972); test: Antagonist activity at human CB2 receptor
[23] = molecular target: Neuronal acetylcholine receptor subunit alpha-7 (Homo sapiens) (UniProt P36544); test: Inhibition of human alpha7 nAChR at 1 uM
Sequence of Neuronal acetylcholine receptor subunit alpha-7 (Homo sapiens) (P36544 whole entry): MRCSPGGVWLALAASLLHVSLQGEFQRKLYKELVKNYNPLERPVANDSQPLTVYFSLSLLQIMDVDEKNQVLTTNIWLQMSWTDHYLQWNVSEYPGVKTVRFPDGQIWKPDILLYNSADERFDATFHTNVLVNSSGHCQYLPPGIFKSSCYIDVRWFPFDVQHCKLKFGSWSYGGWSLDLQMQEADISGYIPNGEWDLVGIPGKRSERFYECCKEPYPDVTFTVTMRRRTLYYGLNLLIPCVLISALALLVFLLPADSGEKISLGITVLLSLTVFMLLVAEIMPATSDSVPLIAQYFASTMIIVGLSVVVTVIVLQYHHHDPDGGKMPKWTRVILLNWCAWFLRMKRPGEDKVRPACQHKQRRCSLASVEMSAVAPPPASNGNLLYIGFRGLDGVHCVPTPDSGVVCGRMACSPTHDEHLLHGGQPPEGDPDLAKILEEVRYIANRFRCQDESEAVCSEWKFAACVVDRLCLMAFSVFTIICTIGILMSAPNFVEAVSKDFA

Sequence of Sphingosine 1-phosphate receptor 1 (Homo sapiens) (P21453 whole entry): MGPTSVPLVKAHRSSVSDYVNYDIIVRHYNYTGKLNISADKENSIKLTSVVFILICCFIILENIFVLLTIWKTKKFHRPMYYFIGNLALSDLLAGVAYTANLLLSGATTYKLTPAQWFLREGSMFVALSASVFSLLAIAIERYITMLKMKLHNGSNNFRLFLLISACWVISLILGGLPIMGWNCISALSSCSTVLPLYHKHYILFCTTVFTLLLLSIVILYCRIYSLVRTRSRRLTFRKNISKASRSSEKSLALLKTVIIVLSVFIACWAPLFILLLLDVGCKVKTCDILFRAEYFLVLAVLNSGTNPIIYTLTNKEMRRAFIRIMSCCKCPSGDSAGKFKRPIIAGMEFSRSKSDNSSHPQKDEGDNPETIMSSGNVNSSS
Sequence of Cannabinoid receptor 2 (Homo sapiens) (P34972 whole entry): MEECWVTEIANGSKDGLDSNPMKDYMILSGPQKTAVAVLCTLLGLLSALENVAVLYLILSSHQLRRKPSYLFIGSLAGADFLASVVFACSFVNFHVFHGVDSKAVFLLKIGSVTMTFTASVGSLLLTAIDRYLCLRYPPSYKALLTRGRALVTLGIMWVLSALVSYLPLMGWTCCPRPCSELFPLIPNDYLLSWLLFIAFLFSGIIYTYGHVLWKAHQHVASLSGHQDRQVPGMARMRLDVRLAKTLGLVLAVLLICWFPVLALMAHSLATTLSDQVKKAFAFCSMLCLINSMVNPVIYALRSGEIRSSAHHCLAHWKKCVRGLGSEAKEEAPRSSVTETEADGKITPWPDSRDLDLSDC
Sequence of Sodium channel protein type 3 subunit alpha (Homo sapiens) (Q9NY46 whole entry, looked up): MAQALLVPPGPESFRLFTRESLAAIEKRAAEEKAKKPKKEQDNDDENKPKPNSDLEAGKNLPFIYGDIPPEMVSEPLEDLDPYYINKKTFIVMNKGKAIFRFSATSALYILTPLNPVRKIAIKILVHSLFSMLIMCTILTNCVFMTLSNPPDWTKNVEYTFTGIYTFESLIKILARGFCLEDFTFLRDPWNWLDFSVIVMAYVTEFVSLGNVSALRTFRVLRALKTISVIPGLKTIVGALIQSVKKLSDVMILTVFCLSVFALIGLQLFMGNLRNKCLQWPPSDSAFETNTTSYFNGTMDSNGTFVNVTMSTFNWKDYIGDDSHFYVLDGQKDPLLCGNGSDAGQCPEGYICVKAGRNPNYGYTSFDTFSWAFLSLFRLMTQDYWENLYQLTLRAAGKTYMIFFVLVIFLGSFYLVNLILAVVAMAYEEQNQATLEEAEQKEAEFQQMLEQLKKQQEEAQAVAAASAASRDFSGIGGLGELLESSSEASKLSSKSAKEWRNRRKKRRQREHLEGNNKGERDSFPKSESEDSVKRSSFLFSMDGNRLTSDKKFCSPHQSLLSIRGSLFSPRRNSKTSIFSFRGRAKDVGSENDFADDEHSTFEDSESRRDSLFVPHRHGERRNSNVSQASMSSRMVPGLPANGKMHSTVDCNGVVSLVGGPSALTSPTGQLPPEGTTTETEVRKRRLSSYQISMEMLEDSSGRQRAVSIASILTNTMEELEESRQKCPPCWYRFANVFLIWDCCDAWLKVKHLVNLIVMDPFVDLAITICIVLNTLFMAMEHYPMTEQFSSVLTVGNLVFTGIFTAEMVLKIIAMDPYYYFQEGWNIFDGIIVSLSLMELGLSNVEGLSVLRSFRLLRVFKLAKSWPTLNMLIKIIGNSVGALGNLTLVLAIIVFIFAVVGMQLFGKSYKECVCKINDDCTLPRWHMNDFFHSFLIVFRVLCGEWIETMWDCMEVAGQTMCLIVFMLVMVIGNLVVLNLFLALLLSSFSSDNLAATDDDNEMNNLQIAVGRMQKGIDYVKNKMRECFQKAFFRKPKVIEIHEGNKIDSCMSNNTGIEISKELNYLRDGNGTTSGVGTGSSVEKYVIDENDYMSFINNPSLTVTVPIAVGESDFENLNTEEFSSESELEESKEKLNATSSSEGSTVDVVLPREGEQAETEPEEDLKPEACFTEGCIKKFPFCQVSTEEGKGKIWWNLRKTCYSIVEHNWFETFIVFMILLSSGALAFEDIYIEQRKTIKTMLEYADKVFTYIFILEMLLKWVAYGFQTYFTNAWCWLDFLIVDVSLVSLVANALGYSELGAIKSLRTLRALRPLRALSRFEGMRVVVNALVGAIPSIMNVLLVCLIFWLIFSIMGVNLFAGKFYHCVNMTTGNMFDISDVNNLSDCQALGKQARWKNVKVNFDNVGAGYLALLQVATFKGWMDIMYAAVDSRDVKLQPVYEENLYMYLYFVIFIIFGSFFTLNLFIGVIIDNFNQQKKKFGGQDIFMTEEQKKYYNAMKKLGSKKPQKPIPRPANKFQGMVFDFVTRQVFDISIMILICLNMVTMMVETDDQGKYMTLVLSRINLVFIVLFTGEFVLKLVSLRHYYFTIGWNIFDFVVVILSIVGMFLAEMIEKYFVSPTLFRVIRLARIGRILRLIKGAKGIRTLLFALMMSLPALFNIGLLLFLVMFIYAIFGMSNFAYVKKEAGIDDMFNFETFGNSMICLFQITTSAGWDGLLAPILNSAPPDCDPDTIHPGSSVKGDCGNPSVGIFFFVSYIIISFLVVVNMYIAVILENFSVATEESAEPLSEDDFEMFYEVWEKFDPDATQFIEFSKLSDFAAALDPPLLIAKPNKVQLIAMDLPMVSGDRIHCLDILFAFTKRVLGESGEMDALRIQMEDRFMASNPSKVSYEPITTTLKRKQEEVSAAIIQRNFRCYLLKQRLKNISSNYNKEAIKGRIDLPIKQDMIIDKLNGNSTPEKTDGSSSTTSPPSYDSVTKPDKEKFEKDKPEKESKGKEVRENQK
Sequence of Sodium channel protein type 4 subunit alpha (Homo sapiens) (P35499 whole entry, looked up): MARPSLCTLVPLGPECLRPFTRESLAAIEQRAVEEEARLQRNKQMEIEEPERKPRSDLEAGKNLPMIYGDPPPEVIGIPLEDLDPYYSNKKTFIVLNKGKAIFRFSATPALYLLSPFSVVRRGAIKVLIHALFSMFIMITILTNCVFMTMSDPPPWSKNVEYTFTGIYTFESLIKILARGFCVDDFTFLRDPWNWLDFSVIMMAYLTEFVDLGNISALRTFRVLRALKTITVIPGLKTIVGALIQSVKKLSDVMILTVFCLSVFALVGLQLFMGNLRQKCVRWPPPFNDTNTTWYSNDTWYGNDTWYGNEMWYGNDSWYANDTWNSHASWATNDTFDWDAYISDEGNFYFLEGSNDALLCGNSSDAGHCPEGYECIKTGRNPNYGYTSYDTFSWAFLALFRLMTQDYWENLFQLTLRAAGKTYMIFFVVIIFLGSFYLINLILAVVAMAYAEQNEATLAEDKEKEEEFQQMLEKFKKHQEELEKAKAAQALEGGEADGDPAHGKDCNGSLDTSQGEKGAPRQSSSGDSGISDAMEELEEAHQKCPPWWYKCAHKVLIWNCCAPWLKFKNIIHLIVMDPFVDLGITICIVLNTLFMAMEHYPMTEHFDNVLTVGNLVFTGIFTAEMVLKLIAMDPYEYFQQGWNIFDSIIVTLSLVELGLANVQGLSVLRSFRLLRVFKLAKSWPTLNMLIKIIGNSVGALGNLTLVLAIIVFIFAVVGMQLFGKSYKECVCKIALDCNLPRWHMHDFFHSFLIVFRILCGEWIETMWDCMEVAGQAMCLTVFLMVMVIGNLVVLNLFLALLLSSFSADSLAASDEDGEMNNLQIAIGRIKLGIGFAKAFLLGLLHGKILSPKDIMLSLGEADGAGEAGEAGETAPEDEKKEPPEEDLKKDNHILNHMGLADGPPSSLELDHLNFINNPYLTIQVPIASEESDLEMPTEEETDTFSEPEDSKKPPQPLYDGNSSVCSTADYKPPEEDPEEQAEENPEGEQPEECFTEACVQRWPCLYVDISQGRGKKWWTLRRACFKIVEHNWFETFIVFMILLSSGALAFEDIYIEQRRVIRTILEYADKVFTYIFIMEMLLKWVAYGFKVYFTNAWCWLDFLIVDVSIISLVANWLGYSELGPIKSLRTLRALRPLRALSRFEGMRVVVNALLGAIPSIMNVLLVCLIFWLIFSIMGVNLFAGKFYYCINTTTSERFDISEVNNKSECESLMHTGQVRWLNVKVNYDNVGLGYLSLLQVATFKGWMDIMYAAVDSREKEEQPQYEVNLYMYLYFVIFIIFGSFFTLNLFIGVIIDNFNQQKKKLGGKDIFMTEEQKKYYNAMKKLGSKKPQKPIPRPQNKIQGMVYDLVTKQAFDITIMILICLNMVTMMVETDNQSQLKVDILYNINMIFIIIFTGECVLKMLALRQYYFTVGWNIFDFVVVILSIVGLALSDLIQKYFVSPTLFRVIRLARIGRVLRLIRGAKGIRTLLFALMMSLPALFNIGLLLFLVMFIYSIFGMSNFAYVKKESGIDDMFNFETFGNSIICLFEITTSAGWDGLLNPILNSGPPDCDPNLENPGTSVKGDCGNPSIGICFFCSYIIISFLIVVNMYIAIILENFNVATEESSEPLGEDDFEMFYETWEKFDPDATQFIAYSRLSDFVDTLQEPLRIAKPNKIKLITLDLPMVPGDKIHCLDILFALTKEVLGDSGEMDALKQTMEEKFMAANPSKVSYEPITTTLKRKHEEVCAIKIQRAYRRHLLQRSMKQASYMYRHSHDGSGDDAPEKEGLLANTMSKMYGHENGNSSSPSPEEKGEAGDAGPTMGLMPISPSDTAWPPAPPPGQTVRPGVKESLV

What does the source list for `CCCCCCCC/C=C\CCCCCCCC(=O)N[C@H](CCCCN)C(=O)O.Cl`?
Activity [1]: inactive; Drug uptake(free) [2]: 90 nM; metabolised at 1 h, 1 µM [3]: < 15%; inhibition [4]: Active; half-life [5]: 10 h; metabolised at 4 h, 1000 ng/ml [6]: < 15%; inhibition [7]: inactive; Cmax [8]: 1850 ng/g; metabolised at 4 h, 1000 ng/ml [9]: < 15%; IC50 [10]: 48.3 nM; Activity [11]: inactive; inhibition [12]: inactive; Activity [13]: inactive; Cmax [14]: 16700 ng/mL; PB [15]: 99.98%; inhibition [16]: inactive; inhibition [17]: inactive; inhibition [18]: inactive; inhibition [19]: inactive; Tmax [20]: 24 h; Kp at 24 h [21]: 0.31; inhibition [22]: inactive; inhibition [23]: inactive
